Results from ChEMBL document CHEMBL4373711, “Development of 3,5-Dinitrophenyl-Containing 1,2,4-Triazoles and Their Trifluoromethyl Analogues as Highly Efficient Antitubercular Agents Inhibiting Decaprenylphosphoryl-β-d-ribofuranose 2'-Oxidase” (J Med Chem, 2019).
In brackets after ≈: the same amount, converted by molar mass. Activity calls are given as the source filed them. The rule behind the calls is not given here.

Experiments:
Escherichia coli = test: Antibacterial activity against Escherichia coli ATCC 25922 CCM 3954 at highest concentration measured after 24 to 48 hrs by alamar blue dye based broth microdilution assay; format: functional, organism-based
Klebsiella pneumoniae = test: Antibacterial activity against Klebsiella pneumoniae at highest concentration measured after 24 to 48 hrs by alamar blue dye based broth microdilution assay; format: functional, organism-based
[1] = tested on: Mycobacterium tuberculosis; test: Antimycobacterial activity against Mycobacterium tuberculosis H37Rv CNCTC My 331/88 after 14 days; format: functional; details: H37Rv CNCTC My 331/88, 336 h
Method in brief: (§1)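 M. tuberculosis strains (H37Rv and clinical MDR/XDR isolates) tested by microdilution in Šula's semisynthetic medium. Compounds were dissolved in DMSO and tested at 32 to 0.03 µM in twofold steps. Inoculum was a 1.0 McFarland suspension diluted 10-3. Plates were incubated at 37 °C and read at 14 and 21 days.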

Aspergillus fumigatus = test: Antifungal activity against Aspergillus fumigatus ATCC 204305 at highest concentration measured after 24 to 48 hrs by alamar blue dye based broth microdilution assay; format: functional, organism-based
Mycobacterium avium [2] = test: Antimycobacterial activity against Mycobacterium avium CNCTC My 330/88 after 21 days; format: functional; details: CNCTC My 330/88, 504 h
Method in brief: (§2)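 M. avium was tested by microdilution in Šula's semisynthetic medium, with compounds dissolved in DMSO and serially diluted from 1000 down to 1. Inoculum was a 1.0 McFarland suspension diluted 10-5. Plates were incubated at 37 °C and read at 14 and 21 days. […] Isoniazid and rifampicin served as standards.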

Staphylococcus aureus [3] = test: Antibacterial activity against Staphylococcus aureus subsp. aureus ATCC 29213 CCM 4223 at highest concentration measured after 24 to 48 hrs by alamar blue dye based broth microdilution assay; format: functional, organism-based
Candida albicans = test: Antifungal activity against Candida albicans ATCC 24433 CCM 8320 at highest concentration measured after 24 to 48 hrs by alamar blue dye based broth microdilution assay; format: functional, organism-based
Enterococcus faecalis = test: Antibacterial activity against Enterococcus faecalis ATCC 29212 CCM 4224 at highest concentration measured after 24 to 48 hrs by alamar blue dye based broth microdilution assay; format: functional, organism-based
Mycobacterium kansasii [4] = test: Antimycobacterial activity against Mycobacterium kansasii CNCTC My 235/80 after 21 days; format: functional; details: CNCTC My 235/80, 504 h
Method in brief: (§3)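 Microdilution in Šula's semisynthetic medium; compounds in DMSO at 32–0.03 µM. Inoculum from 1.0 McFarland suspension diluted 10-4. […] Isoniazid and rifampicin as reference drugs.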

Mycobacterium kansasii [5] = test: Antimycobacterial activity against Mycobacterium kansasii CNCTC My 235/80 after 7 days; format: functional; details: CNCTC My 235/80, 168 h; method in brief: as §3
Mycobacterium avium [6] = test: Antimycobacterial activity against Mycobacterium avium CNCTC My 330/88 after 14 days; format: functional; details: CNCTC My 330/88, 336 h; method in brief: as §2
Serratia marcescens = test: Antibacterial activity against Serratia marcescens at highest concentration measured after 24 to 48 hrs by alamar blue dye based broth microdilution assay; format: functional, organism-based
Candida tropicalis = test: Antifungal activity against Candida tropicalis ATCC 750 CCM 8264 at highest concentration measured after 24 to 48 hrs by alamar blue dye based broth microdilution assay; format: functional, organism-based
[7] = tested on: Staphylococcus epidermidis; test: Antibacterial activity against Staphylococcus epidermidis at highest concentration measured after 24 to 48 hrs by alamar blue dye based broth microdilution assay; format: functional, organism-based
Mycobacterium kansasii [8] = test: Antimycobacterial activity against Mycobacterium kansasii 6509/96 after 14 days; format: functional; details: 6509/96, 336 h; method in brief: as §3
Lichtheimia corymbifera = test: Antifungal activity against Lichtheimia corymbifera CCM 8077 at highest concentration measured after 24 to 48 hrs by alamar blue dye based broth microdilution assay; format: functional, organism-based
Pseudomonas aeruginosa = test: Antibacterial activity against Pseudomonas aeruginosa ATCC 27853 CCM 3955 at highest concentration measured after 24 to 48 hrs by alamar blue dye based broth microdilution assay; format: functional, organism-based
Candida parapsilosis = test: Antifungal activity against Candida parapsilosis ATCC 22019 CCM 8260 at highest concentration measured after 24 to 48 hrs by alamar blue dye based broth microdilution assay; format: functional, organism-based
Mycobacterium kansasii [9] = test: Antimycobacterial activity against Mycobacterium kansasii CNCTC My 235/80 after 14 days; format: functional; details: CNCTC My 235/80, 336 h; method in brief: as §3
Aspergillus flavus = test: Antifungal activity against Aspergillus flavus CCM 8363 at highest concentration measured after 24 to 48 hrs by alamar blue dye based broth microdilution assay; format: functional, organism-based
Mycobacterium kansasii [10] = test: Antimycobacterial activity against Mycobacterium kansasii 6509/96 after 7 days; format: functional; details: 6509/96, 168 h; method in brief: as §3
Staphylococcus aureus [11] = test: Antibacterial activity against methicillin-resistant Staphylococcus aureus subsp. aureus ATCC 43300 CCM 4750 at highest concentration measured after 24 to 48 hrs by alamar blue dye based broth microdilution assay; format: functional, organism-based
Mycobacterium kansasii [12] = test: Antimycobacterial activity against Mycobacterium kansasii 6509/96 after 21 days; format: functional; details: 6509/96, 504 h; method in brief: as §3
Pichia kudriavzevii = test: Antifungal activity against Candida krusei ATCC 6258 CCM8271 at highest concentration measured after 24 to 48 hrs by alamar blue dye based broth microdilution assay; format: functional, organism-based
[13] = tested on: Mycobacterium tuberculosis; test: Antimycobacterial activity against Mycobacterium tuberculosis H37Rv CNCTC My 331/88 after 21 days; format: functional; details: H37Rv CNCTC My 331/88, 504 h; method in brief: as §1
[14] = tested on: Trichophyton interdigitale; test: Antifungal activity against Trichophyton interdigitale ATCC 9533 CCM 8377 at highest concentration measured after 72 to 120 hrs by alamar blue dye based broth microdilution assay; format: functional

| SMILES | MIC99 [1] | MIC99 (Mycobacterium avium [2]) | MIC99 (Mycobacterium kansasii [4]) | MIC99 (Mycobacterium kansasii [5]) | MIC99 (Mycobacterium avium [6]) | MIC99 (Mycobacterium kansasii [8]) | MIC99 (Mycobacterium kansasii [9]) | MIC99 (Mycobacterium kansasii [10]) | MIC99 (Mycobacterium kansasii [12]) | MIC99 [13] | other results |
| --- | --- | --- | --- | --- | --- | --- | --- | --- | --- | --- | --- |
| COc1ccc(-c2nnc(SCc3cc([N+](=O)[O-])cc([N+](=O)[O-])c3)n2Cc2ccccc2)cc1 | 4 µM (≈ 1.91 µg/mL) | 250 µM (≈ 119 µg/mL) | 8 µM (≈ 3.82 µg/mL) | 4 µM (≈ 1.91 µg/mL) | 250 µM (≈ 119 µg/mL) | 8 µM (≈ 3.82 µg/mL) | 8 µM (≈ 3.82 µg/mL) | 8 µM (≈ 3.82 µg/mL) | 8 µM (≈ 3.82 µg/mL) | 4 µM (≈ 1.91 µg/mL) | Activity (Escherichia coli): inactive; Activity (Klebsiella pneumoniae): inactive; Activity (Aspergillus fumigatus): inactive; Activity (Staphylococcus aureus [3]): inactive; Activity (Candida albicans): inactive; Activity (Enterococcus faecalis): inactive; Activity (Serratia marcescens): inactive; Activity (Candida tropicalis): inactive; Activity [7]: inactive; Activity (Lichtheimia corymbifera): inactive; Activity (Pseudomonas aeruginosa): inactive; Activity (Candida parapsilosis): inactive; Activity (Aspergillus flavus): inactive; Activity (Staphylococcus aureus [11]): inactive; Activity (Pichia kudriavzevii): inactive; Activity [14]: inactive |
| Cn1c(SCc2cc([N+](=O)[O-])cc([N+](=O)[O-])c2)nnc1-c1ccccc1 | 4 µM (≈ 1.49 µg/mL) | 250 µM (≈ 92.8 µg/mL) | 16 µM (≈ 5.94 µg/mL) | 4 µM (≈ 1.49 µg/mL) | 125 µM (≈ 46.4 µg/mL) | 8 µM (≈ 2.97 µg/mL) | 8 µM (≈ 2.97 µg/mL) | 4 µM (≈ 1.49 µg/mL) | 16 µM (≈ 5.94 µg/mL) | 4 µM (≈ 1.49 µg/mL) | – |
| O=[N+]([O-])c1cc(CSc2nnc(-c3ccc(Cl)c(Cl)c3)n2Cc2ccccc2)cc([N+](=O)[O-])c1 | 2 µM (≈ 1.03 µg/mL) | 250 µM (≈ 129 µg/mL) | 2 µM (≈ 1.03 µg/mL) | 1 µM (≈ 0.516 µg/mL) | 250 µM (≈ 129 µg/mL) | 4 µM (≈ 2.07 µg/mL) | 2 µM (≈ 1.03 µg/mL) | 2 µM (≈ 1.03 µg/mL) | 4 µM (≈ 2.07 µg/mL) | 2 µM (≈ 1.03 µg/mL) | – |
| O=[N+]([O-])c1cc(CSc2nnc(CCCCCO)n2Cc2ccccc2)cc([N+](=O)[O-])c1 | 16 µM (≈ 7.32 µg/mL) | > 1000 µM | 32 µM (≈ 14.6 µg/mL) | 8 µM (≈ 3.66 µg/mL) | > 1000 µM | 32 µM (≈ 14.6 µg/mL) | 16 µM (≈ 7.32 µg/mL) | 16 µM (≈ 7.32 µg/mL) | 32 µM (≈ 14.6 µg/mL) | 32 µM (≈ 14.6 µg/mL) | – |
| O=C(NNC(=S)NCc1ccccc1)c1cc([N+](=O)[O-])cc([N+](=O)[O-])c1 | 8 µM (≈ 3 µg/mL) | 62 µM (≈ 23.3 µg/mL) | 32 µM (≈ 12 µg/mL) | 32 µM (≈ 12 µg/mL) | 62 µM (≈ 23.3 µg/mL) | 16 µM (≈ 6.01 µg/mL) | 32 µM (≈ 12 µg/mL) | 16 µM (≈ 6.01 µg/mL) | 16 µM (≈ 6.01 µg/mL) | 8 µM (≈ 3 µg/mL) | – |
| CCCCCCCCSc1nnc(-c2cc([N+](=O)[O-])cc(C(F)(F)F)c2)n1Cc1ccccc1 | 2 µM (≈ 0.985 µg/mL) | 250 µM (≈ 123 µg/mL) | 2 µM (≈ 0.985 µg/mL) | 1 µM (≈ 0.493 µg/mL) | 250 µM (≈ 123 µg/mL) | – | 2 µM (≈ 0.985 µg/mL) | – | – | 2 µM (≈ 0.985 µg/mL) | – |
| O=[N+]([O-])c1cc(-c2nnc(SCc3ccc(Br)cc3)n2Cc2ccccc2)cc(C(F)(F)F)c1 | 1 µM (≈ 0.549 µg/mL) | 250 µM (≈ 137 µg/mL) | 1 µM (≈ 0.549 µg/mL) | 0.5 µM (≈ 0.275 µg/mL) | 250 µM (≈ 137 µg/mL) | 1 µM (≈ 0.549 µg/mL) | 1 µM (≈ 0.549 µg/mL) | 0.5 µM (≈ 0.275 µg/mL) | 2 µM (≈ 1.1 µg/mL) | 1 µM (≈ 0.549 µg/mL) | – |
| CCNC(=S)NNC(=O)c1cc([N+](=O)[O-])cc([N+](=O)[O-])c1 | > 32 µM | 1000 µM (≈ 313 µg/mL) | > 32 µM | > 32 µM | 1000 µM (≈ 313 µg/mL) | > 32 µM | > 32 µM | > 32 µM | > 32 µM | > 32 µM | – |
| O=C(NNC(=S)NCc1ccc(Cl)cc1Cl)c1cc([N+](=O)[O-])cc([N+](=O)[O-])c1 | 8 µM (≈ 3.55 µg/mL) | 32 µM (≈ 14.2 µg/mL) | 16 µM (≈ 7.11 µg/mL) | 16 µM (≈ 7.11 µg/mL) | 16 µM (≈ 7.11 µg/mL) | 16 µM (≈ 7.11 µg/mL) | 16 µM (≈ 7.11 µg/mL) | 16 µM (≈ 7.11 µg/mL) | 16 µM (≈ 7.11 µg/mL) | 8 µM (≈ 3.55 µg/mL) | – |
